Experiment [1] in a line: concentration required to reduce CEM cell proliferation by 50%. The settings on record: Homo sapiens.
The nature of experiment [2]: concentration required to reduce virus Human Cytomegalovirus (Davis)plaque formation by 50%. In kind it is functional. In a few lines:
(§1)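 Confluent HEL fibroblasts were infected with 100 PFU cell-free HCMV, and residual virus was removed after 2 h. Cells were kept in MEM with 2% FCS and compound dilutions spaced 5-fold, in duplicate, for 7 days at 37 °C in 5% CO2. They were ethanol-fixed and Giemsa-stained, and cytopathic effect was scored microscopically. IC50 was interpolated from plots as the mean of two experiments.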

Experiment [3] can be described thus: concentration required to reduce virus HCMV (AD-169)plaque formation by 50%. It counts as functional, Homo sapiens. In a few lines: as §1
For experiment [4], the system named is Human betaherpesvirus 5. The experiment is described as follows: In vitro inhibition of HCMV (AD-169) plaque formation. It counts as functional, organism-based. In a few lines:
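Confluent HEL fibroblasts infected with HCMV at 100 PFU of cell-free virus; after a 2-h adsorption, residual virus removed and cells incubated in MEM with 2% FCS containing serial 5-fold compound dilutions, in duplicate. Fixed with ethanol after 7 days at 37 °C, 5% CO2, then Giemsa-stained; cytopathic effect scored microscopically. IC50 read graphically from % cytopathicity; mean of two experiments.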

The subject of experiment [5] is Human betaherpesvirus 5. The experiment can be described thus: concentration required to reduce virus HCMV (C)plaque formation by 50%. In kind it is functional, organism-based. In a few lines:
(§2)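 Wild-type HCMV clinical isolates from patients (congenital infection, mononucleosis, AIDS, bone marrow transplant) tested in confluent HEL fibroblasts. IC50 taken as the concentration reducing virus plaque formation by 50%; assays in duplicate.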

Experiment [6] has as its system HEL. The experiment can be described thus: In vitro alteration in cell morphology in HEL cells. It counts as functional. The settings on record: Homo sapiens. An outline of the steps: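 Normal HEL cells exposed to compounds and examined microscopically; minimum cytotoxic concentration is the lowest giving a detectable change in cell morphology. Duplicate assays.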

The test system of experiment [7] is Human betaherpesvirus 5. The experiment is described as follows: concentration required to reduce virus HCMV (F)plaque formation by 50%. In kind it is functional, organism-based. An outline of the steps:
as §2

For experiment [8], the system named is Human betaherpesvirus 5. The experiment can be described thus: concentration required to reduce virus HCMV (D)plaque formation by 50%. In kind it is functional, organism-based. An outline of the steps:
as §2

The test system of experiment [9] is Human betaherpesvirus 5. The experiment is described as follows: concentration required to reduce virus HCMV (G)plaque formation by 50%. It counts as functional, organism-based. An outline of the steps:
as §2

Experiment [10] concerns Human betaherpesvirus 5. The experiment is described as follows: concentration required to reduce virus HCMV (A)plaque formation by 50%. In kind it is functional, organism-based. An outline of the steps: as §2
In experiment [11] the test system is HEL. The experiment can be described thus: Inhibition of cell growth in HEL cells. The settings on record: Homo sapiens. It counts as functional. An outline of the steps:
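HEL fibroblasts seeded at 5×10^3 cells/well and left to proliferate 24 h, then given compound dilutions in duplicate. Incubated 3 days at 37 °C, 5% CO2; cells counted with a Coulter counter. CC50 is the concentration reducing cell growth by 50%.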

Experiment [12] deals with Human betaherpesvirus 5. The experiment can be described thus: concentration required to reduce virus HCMV (E)plaque formation by 50%. In kind it is functional, organism-based. In a few lines: as §2
Experiment [13] has as its system Human betaherpesvirus 5. The experiment can be described thus: concentration required to reduce virus HCMV (B)plaque formation by 50%. In kind it is functional, organism-based. An outline of the steps:
as §2

Usually CC50 stands for the concentration giving 50% cytotoxicity. A word on the EC50: it is the midpoint of the concentration-response curve. Low readings indicate a more potent agent, high ones a less potent agent. A word on the IC50: it is the concentration at which inhibition is half-maximal. Read a high IC50 as lower potency.

Molecules are shown by their SMILES.

Turning to `O=S1(=O)N=C(OCc2ccc(Cl)cc2)c2ccccc2N1Cc1ccc(Cl)cc1`, the half-maximal cytotoxic concentration (CC50) in experiment [1] is more than 250 µM. Besides, the concentration for a half-maximal effect (EC50) in [2] and in experiment [3] was more than 50 µM throughout.

As to `Nc1nc2c(ncn2COC(CO)CO)c(=O)[nH]1` [GANCICLOVIR], the concentration for half-maximal inhibition (IC50) worked out at 3.7 µM in the experiment on Human betaherpesvirus 5 [4]; 6.2 µM in the experiment on Human betaherpesvirus 5 [5]; 6.2 µM in the experiment with Human betaherpesvirus 5 [7]; 4.1 µM in the experiment with Human betaherpesvirus 5 [8]; 8.2 µM in the experiment with Human betaherpesvirus 5 [9]; 6.2 µM with Human betaherpesvirus 5 [10]. Also, the half-inhibitory concentration (IC50) in the experiment with Human betaherpesvirus 5 [12] came to 4.1 µM; with Human betaherpesvirus 5 [13], 6.2 µM. The MCC with HEL [6] was more than 150 µM. The same compound displayed a CC50 in the experiment with HEL [11] of 394 µM.

The record behind these values is ChEMBL document CHEMBL1133628, “Nonnucleoside human cytomegalovirus inhibitors: synthesis and antiviral evaluation of (chlorophenylmethyl)benzothiadiazine dioxide derivatives” (J Med Chem, 2000).
